Results published in ChEMBL document CHEMBL1134952, “Dual NK(1) antagonists--serotonin reuptake inhibitors as potential antidepressants. Part 2: SAR and activity of benzyloxyphenethyl piperazine derivatives” (Bioorg Med Chem Lett, 2002).
Calls of active or inactive are those of the source. The rule behind the calls is not given here.

biological target: T1, Substance-P receptor (Homo sapiens, UniProt P25103); test: Binding affinity against human Tachykinin receptor 1 expressed in CHO cells using [3H]-substance P as the radioligand; assay type: cell-based
T1 sequence (P25103 whole entry): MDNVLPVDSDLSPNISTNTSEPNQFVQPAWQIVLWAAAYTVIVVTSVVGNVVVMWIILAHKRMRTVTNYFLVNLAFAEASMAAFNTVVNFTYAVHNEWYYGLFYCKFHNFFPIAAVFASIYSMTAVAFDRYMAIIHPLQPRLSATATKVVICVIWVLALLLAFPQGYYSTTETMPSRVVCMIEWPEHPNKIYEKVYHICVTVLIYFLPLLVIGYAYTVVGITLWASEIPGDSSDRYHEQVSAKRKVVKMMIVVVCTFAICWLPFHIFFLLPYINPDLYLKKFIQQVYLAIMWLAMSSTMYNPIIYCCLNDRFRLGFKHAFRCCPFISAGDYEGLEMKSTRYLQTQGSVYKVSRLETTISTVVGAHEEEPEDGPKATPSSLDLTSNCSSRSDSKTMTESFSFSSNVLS

Row | SMILES | IC50
1 | Fc1cc(COCC(c2ccccc2)N2CCNCC2)cc(C(F)(F)F)c1 (configuration not stated) | 12.6 nM
2 | Clc1cc(Cl)cc(COC[C@H](c2ccccc2)N2CCNCC2)c1 | 3.16 nM
3 | Fc1ccc(C(COCc2cc(C(F)(F)F)cc(C(F)(F)F)c2)N2CCNCC2)cc1 (configuration not stated) | 100 nM
4 | Brc1cc(Br)cc(COC[C@H](c2ccccc2)N2CCNCC2)c1 | 3.16 nM
5 | COc1cccc(C(COCc2cc(C(F)(F)F)cc(C(F)(F)F)c2)N2CCNCC2)c1 (configuration not stated) | 1 nM
6 | CC(C)c1cccc(C(COCc2cc(C(F)(F)F)cc(C(F)(F)F)c2)N2CCNCC2)c1 (configuration not stated) | 39.8 nM
7 | FC(F)(F)c1cc(COCC(c2cccc(Cl)c2)N2CCNCC2)cc(C(F)(F)F)c1 (configuration not stated) | 1.58 nM
8 | COc1ccc(C(COCc2cc(C(F)(F)F)cc(C(F)(F)F)c2)N2CCNCC2)cc1 (configuration not stated) | 50.1 nM
9 | Fc1ccccc1C(COCc1cc(C(F)(F)F)cc(C(F)(F)F)c1)N1CCNCC1 (configuration not stated) | 5.01 nM
10 | Fc1cccc(C(COCc2cc(C(F)(F)F)cc(C(F)(F)F)c2)N2CCNCC2)c1F (configuration not stated) | 3.16 nM
11 | COc1ccccc1C(COCc1cc(C(F)(F)F)cc(C(F)(F)F)c1)N1CCNCC1 (configuration not stated) | 6.31 nM
12 | FC(F)(F)c1cc(COCC(c2ccccc2)N2CCNCC2)cc(C(F)(F)F)c1 (configuration not stated) | 5.01 nM
13 | Fc1cc(F)cc(COCC(c2ccccc2)N2CCNCC2)c1 (configuration not stated) | 200 nM
14 | FC(F)(F)c1cc(COCC(c2ccc(Cl)c(Cl)c2)N2CCNCC2)cc(C(F)(F)F)c1 (configuration not stated) | 5.01 nM
15 | Brc1cc(I)cc(COCC(c2ccccc2)N2CCNCC2)c1 (configuration not stated) | 1.26 nM
16 | FC(F)(F)c1cc(COCC(c2ccccc2Cl)N2CCNCC2)cc(C(F)(F)F)c1 (configuration not stated) | 1.58 nM
17 | Clc1cccc(COCC(c2ccccc2)N2CCNCC2)c1 (configuration not stated) | 398 nM
18 | COc1c(Br)cc(Br)cc1COCC(c1ccccc1)N1CCNCC1 (configuration not stated) | 7.94 nM
19 | Clc1cc(Cl)cc(COC[C@@H](c2ccccc2)N2CCNCC2)c1 | 25.1 nM
20 | Brc1cc(Br)cc(COC[C@@H](c2ccccc2)N2CCNCC2)c1 | 12.6 nM
21 | Cc1cc(C)cc(COCC(c2ccccc2)N2CCNCC2)c1 (configuration not stated) | 25.1 nM

test system: Cavia porcellus; test: Oral dose required attenuate by 99% the duration of vocalizations in the isolation-induced guinea pig pup by vocalization test; assay type: functional

Row | SMILES | Dose
22 | Brc1cc(Br)cc(COC[C@H](c2ccccc2)N2CCNCC2)c1 | 3.5e-05 M/kg

biological target: Sodium-dependent serotonin transporter (Rattus norvegicus, UniProt P31652); test: Binding affinity against Serotonin transporter in rat cerebral cortex using [3H]paroxetine binding assay.; assay type: tissue-based
Sequence (P31652 whole entry): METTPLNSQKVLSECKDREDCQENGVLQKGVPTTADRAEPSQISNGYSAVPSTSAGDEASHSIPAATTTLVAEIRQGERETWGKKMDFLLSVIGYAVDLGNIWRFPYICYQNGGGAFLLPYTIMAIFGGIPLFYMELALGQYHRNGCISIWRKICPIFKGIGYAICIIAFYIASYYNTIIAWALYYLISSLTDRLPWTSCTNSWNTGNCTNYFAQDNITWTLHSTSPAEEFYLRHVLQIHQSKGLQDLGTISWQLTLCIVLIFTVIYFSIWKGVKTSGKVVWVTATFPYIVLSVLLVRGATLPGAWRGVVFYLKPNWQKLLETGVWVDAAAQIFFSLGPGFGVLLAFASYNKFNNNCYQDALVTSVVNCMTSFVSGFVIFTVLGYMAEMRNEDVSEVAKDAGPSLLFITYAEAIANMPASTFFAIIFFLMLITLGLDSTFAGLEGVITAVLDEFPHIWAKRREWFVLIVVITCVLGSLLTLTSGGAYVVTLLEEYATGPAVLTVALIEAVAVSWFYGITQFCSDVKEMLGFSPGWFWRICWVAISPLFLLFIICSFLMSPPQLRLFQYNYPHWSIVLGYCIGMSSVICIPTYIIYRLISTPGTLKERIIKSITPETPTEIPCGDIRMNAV
In short: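 Rat cerebral cortex membranes, […] protein, incubated 120 min at 25 °C in 50 mM Tris–HCl pH 7.4 with 2 mM MgCl2 and 0.05 nM radioligand. Nonspecific binding taken as the residual binding with excess imipramine present.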

Row | SMILES | IC50
23 | Fc1cc(COCC(c2ccccc2)N2CCNCC2)cc(C(F)(F)F)c1 (configuration not stated) | 15.8 nM
24 | Clc1cc(Cl)cc(COC[C@H](c2ccccc2)N2CCNCC2)c1 | 2.51 nM
25 | Fc1ccc(C(COCc2cc(C(F)(F)F)cc(C(F)(F)F)c2)N2CCNCC2)cc1 (configuration not stated) | 158 nM
26 | Brc1cc(Br)cc(COC[C@H](c2ccccc2)N2CCNCC2)c1 | 10 nM
27 | COc1cccc(C(COCc2cc(C(F)(F)F)cc(C(F)(F)F)c2)N2CCNCC2)c1 (configuration not stated) | 200 nM
28 | CC(C)c1cccc(C(COCc2cc(C(F)(F)F)cc(C(F)(F)F)c2)N2CCNCC2)c1 (configuration not stated) | 316 nM
29 | FC(F)(F)c1cc(COCC(c2cccc(Cl)c2)N2CCNCC2)cc(C(F)(F)F)c1 (configuration not stated) | 251 nM
30 | COc1ccc(C(COCc2cc(C(F)(F)F)cc(C(F)(F)F)c2)N2CCNCC2)cc1 (configuration not stated) | 100 nM
31 | Fc1ccccc1C(COCc1cc(C(F)(F)F)cc(C(F)(F)F)c1)N1CCNCC1 (configuration not stated) | 200 nM
32 | Fc1cccc(C(COCc2cc(C(F)(F)F)cc(C(F)(F)F)c2)N2CCNCC2)c1F (configuration not stated) | 316 nM
33 | COc1ccccc1C(COCc1cc(C(F)(F)F)cc(C(F)(F)F)c1)N1CCNCC1 (configuration not stated) | 251 nM
34 | FC(F)(F)c1cc(COCC(c2ccccc2)N2CCNCC2)cc(C(F)(F)F)c1 (configuration not stated) | 251 nM
35 | Fc1cc(F)cc(COCC(c2ccccc2)N2CCNCC2)c1 (configuration not stated) | 0.794 nM
36 | FC(F)(F)c1cc(COCC(c2ccc(Cl)c(Cl)c2)N2CCNCC2)cc(C(F)(F)F)c1 (configuration not stated) | 200 nM
37 | Brc1cc(I)cc(COCC(c2ccccc2)N2CCNCC2)c1 (configuration not stated) | 25.1 nM
38 | FC(F)(F)c1cc(COCC(c2ccccc2Cl)N2CCNCC2)cc(C(F)(F)F)c1 (configuration not stated) | 200 nM
39 | Clc1cccc(COCC(c2ccccc2)N2CCNCC2)c1 (configuration not stated) | 7.94 nM
40 | COc1c(Br)cc(Br)cc1COCC(c1ccccc1)N1CCNCC1 (configuration not stated) | 6.31 nM
41 | Clc1cc(Cl)cc(COC[C@@H](c2ccccc2)N2CCNCC2)c1 | 12.6 nM
42 | CC(C)(C)c1cc(COCC(c2ccccc2)N2CCNCC2)cc(C(C)(C)C)c1 (configuration not stated) | 1000 nM
43 | Brc1cc(Br)cc(COC[C@@H](c2ccccc2)N2CCNCC2)c1 | 31.6 nM

test system: Rattus norvegicus; test: Intraperitoneal dose required to increase extracellular 5-HT levels to 250% in the frontal cortex of freely moving rats by using intracerebral microdialysis.; assay type: functional

Row | SMILES | Dose
44 | Brc1cc(Br)cc(COC[C@H](c2ccccc2)N2CCNCC2)c1 | 3.2e-05 M/kg

biological target: T1, Substance-P receptor; test: Binding affinity against human Tachykinin receptor 1 expressed in CHO cells using [3H]-substance P as the radioligand; less than 50% inhibition at 10e-5 M; assay type: cell-based

Row | SMILES | Log IC50
45 | CNCCC(Oc1ccc(C(F)(F)F)cc1)c1ccccc1 (configuration not stated) | inactive

test system: Gerbillinae; test: Dose required to decrease by 45% the duration of the foot-tapping, indicating efficacious central blockade of NK1 receptors; assay type: functional

Row | SMILES | Dose
46 | Brc1cc(Br)cc(COC[C@H](c2ccccc2)N2CCNCC2)c1 | 3.2e-05 M/kg

test system: Cavia porcellus; test: Oral dose required attenuate by 50% the duration of vocalizations in the isolation-induced guinea pig pup by vocalization test; assay type: functional

Row | SMILES | Dose
47 | Brc1cc(Br)cc(COC[C@H](c2ccccc2)N2CCNCC2)c1 | 1e-05 M/kg
